ChEMBL document CHEMBL1147561, “Application of the four-component Ugi condensation for the preparation of sulfated glycoconjugate libraries” (Bioorg Med Chem Lett, 2004)

Assays:
[1] = target: T1, Fibroblast growth factor 2 (Homo sapiens, UniProt P09038); assay: Binding affinity for human fibroblast growth factor 2 in surface plasmon resonance (SPR) assay
In short: (§1)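 SPR solution affinity format: growth factor pre-equilibrated with ligand in solution, mixture passed over a heparin-immobilized sensor chip. Free (unbound) growth factor binding to heparin raises the SPR response and gives its concentration. Kd calculated from the decline in free growth factor concentration versus ligand concentration. Values are mean and SD of at least two independent measurements.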

[2] = target: Fibroblast growth factor 1 (Homo sapiens, UniProt P05230); assay: Binding affinity for human fibroblast growth factor 1 in surface plasmon resonance (SPR) assay; in short: as §1
Chain of Fibroblast growth factor 1 (P05230 whole entry): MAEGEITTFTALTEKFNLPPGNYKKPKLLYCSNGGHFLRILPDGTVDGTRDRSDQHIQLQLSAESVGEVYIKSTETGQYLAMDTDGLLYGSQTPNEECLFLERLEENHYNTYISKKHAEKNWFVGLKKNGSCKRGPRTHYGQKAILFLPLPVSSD

[3] = target: T1, Fibroblast growth factor 2; assay: Binding affinity for human fibroblast growth factor 2 in surface plasmon resonance (SPR) assay (No binding); in short: as §1

T1 sequence (P09038 143-288 limits assumed): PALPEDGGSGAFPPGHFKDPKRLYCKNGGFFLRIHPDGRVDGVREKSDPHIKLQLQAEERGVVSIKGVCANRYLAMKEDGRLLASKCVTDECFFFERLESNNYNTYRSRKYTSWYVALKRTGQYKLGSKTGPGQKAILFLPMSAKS

| SMILES | Kd [1] | Kd [2] | Kd [3] |
| --- | --- | --- | --- |
| CO[C@H]1O[C@@H](COCC(=O)N(CC(=O)NC2CCCCC2)Cc2ccccc2)[C@@H](OS(=O)(=O)O)[C@H](OS(=O)(=O)O)[C@H]1OS(=O)(=O)O | 200 µM | 260 µM |  |
| CO[C@H]1O[C@@H](COCC(=O)N(CCS(=O)(=O)O)CC(=O)NC2CCCCC2)[C@@H](OS(=O)(=O)O)[C@H](OS(=O)(=O)O)[C@H]1OS(=O)(=O)O | 551 µM | 296 µM |  |
| CC(C)(CC(=O)N(CCO[C@H]1O[C@@H](COS(=O)(=O)O)[C@@H](OS(=O)(=O)O)[C@H](OS(=O)(=O)O)[C@H]1OS(=O)(=O)O)CC(=O)NC1CCCCC1)CC(=O)N(CCO[C@H]1O[C@@H](COS(=O)(=O)O)[C@@H](OS(=O)(=O)O)[C@H](OS(=O)(=O)O)[C@H]1OS(=O)(=O)O)CC(=O)NC1CCCCC1 | 34 µM | 10 µM |  |
| O=C(CN(Cc1ccccc1)C(=O)C1OC(OS(=O)(=O)O)C(OS(=O)(=O)O)C(OS(=O)(=O)O)C1O)NC1CCCCC1 (centres undefined) | 1160 µM | 587 µM |  |
| O=C(CN(Cc1ccccc1)C(=O)C1OC(OS(=O)(=O)O)C(OS(=O)(=O)O)C(OS(=O)(=O)O)C1OS(=O)(=O)O)NC1CCCCC1 (centres undefined) | 254 µM | 122 µM |  |

Second part, the compound after the results:

| Kd [1] | Kd [2] | Kd [3] | SMILES |
| --- | --- | --- | --- |
| 206 µM | 104 µM |  | O=C(CN(Cc1ccccc1)C(=O)C1OC(OS(=O)(=O)O)C(OS(=O)(=O)O)C(OS(=O)(=O)O)C1OS(=O)(=O)O)NCc1ccccc1 (centres undefined) |
| 16 µM | 4.84 µM |  | CO[C@H]1O[C@@H](COCC(=O)N(CC(=O)NCCO[C@H]2O[C@@H](COS(=O)(=O)O)[C@@H](OS(=O)(=O)O)[C@H](OS(=O)(=O)O)[C@H]2OS(=O)(=O)O)Cc2ccccc2)[C@@H](OS(=O)(=O)O)[C@H](OS(=O)(=O)O)[C@H]1OS(=O)(=O)O |
| 85 µM | 6.36 µM |  | O=C(CN(Cc1ccccc1)C(=O)CO[C@@H]1[C@H](OS(=O)(=O)O)O[C@H](COS(=O)(=O)O)[C@H](OS(=O)(=O)O)[C@H]1OS(=O)(=O)O)NCCO[C@H]1O[C@@H](COS(=O)(=O)O)[C@@H](OS(=O)(=O)O)[C@H](OS(=O)(=O)O)[C@H]1OS(=O)(=O)O |
| > 800 µM | 2340 µM |  | O=C(CN(CCOS(=O)(=O)O)C(=O)C1OC(OS(=O)(=O)O)C(OS(=O)(=O)O)C(OS(=O)(=O)O)C1OS(=O)(=O)O)NC1CCCCC1 (centres undefined) |
|  | 62.5 µM | > 800 µM | O=C(NC1CCCCC1)C(c1ccccc1)N(Cc1ccccc1)C(=O)C1OC(OS(=O)(=O)O)C(OS(=O)(=O)O)C(OS(=O)(=O)O)C1OS(=O)(=O)O (centres undefined) |
| 287 µM | 34.3 µM |  | CC(=O)N(CC(=O)NCCO[C@H]1O[C@@H](COS(=O)(=O)O)[C@@H](OS(=O)(=O)O)[C@H](OS(=O)(=O)O)[C@H]1OS(=O)(=O)O)Cc1ccccc1 |
| 27.9 µM | 32.6 µM |  | CO[C@H]1O[C@@H](COCC(=O)N(CC(=O)NC2CCCCC2)[C@H]2CC[C@H](N(CC(=O)NC3CCCCC3)C(=O)COC[C@@H]3O[C@H](OC)[C@H](OS(=O)(=O)O)[C@@H](OS(=O)(=O)O)[C@@H]3OS(=O)(=O)O)CC2)[C@@H](OS(=O)(=O)O)[C@H](OS(=O)(=O)O)[C@H]1OS(=O)(=O)O |
